Reference: publication PMC9136965 (ACS Central Science, 2022)
≈ marks a conversion by molar mass, not a printed value. Where two headings read alike, the source gives them in different places.

Columns and labels:
B. subtilis 168 cells = assay: Bright-field microscopy of cell morphology; type: cell-based, Bacillus subtilis; conditions: B. subtilis 168, bright-field microscopy, Figure 5A
B. subtilis 168 = assay: Cell lytic assay; type: cell-based, Bacillus subtilis; conditions: B. subtilis 168, LB, 4× MIC, OD600 at 37 °C, n = 3, Figure 5B
Summary of the method: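 B. subtilis 168 cultures exposed to test compounds or reference antibiotics to tell lysis from growth arrest. Triplicate experiments (n = 3); values plotted as means with standard deviation (s.d.).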

## CN[C@H](CC(C)C)C(=O)N[C@H]1C(=O)N[C@@H](CC(N)=O)C(=O)N[C@H]2C(=O)N[C@H]3C(=O)N[C@H](C(=O)N[C@H](C(=O)O)c4cc(O)cc(O)c4-c4cc3ccc4O)[C@H](O)c3ccc(c(Cl)c3)Oc3cc2cc(c3O[C@@H]2O[C@H](CO)[C@@H](O)[C@H](O)[C@H]2O[C@H]2C[C@](C)(N)[C@H](O)[C@H](C)O2)Oc2ccc(cc2Cl)[C@H]1O [vancomycin]
M. tuberculosis H37Ra; H37Ra
  MIC: 2 µg/mL (≈ 1.38 µM)

## corbomycin
B. subtilis 168 cells
  growth morphology of treated cells: extended and twisted phenotype
B. subtilis 168
  bacteriostatic or lytic action: bacteriostatic

## complestatin
B. subtilis 168 cells
  growth morphology of treated cells: extended and twisted phenotype
B. subtilis 168
  bacteriostatic or lytic action: bacteriostatic
M. tuberculosis H37Ra
  MIC: >128 µg/mL
